From ChEMBL document CHEMBL1147809, “Tumor-cell-targeted methionine-enkephalin analogues containing unnatural amino acids: design, synthesis, and in vitro antitumor activity” (2006)
*1 amine or outer side, *2 acyl side, *3 side chain or, on linkers, in order; H or OH if unused. Where a SMILES comes first, the peptide text is derived from it. [ ]: non-standard residue; d: D form. X2 = O=C(C1(N[*:1])C2CC3CC(C2)CC1C3)[*:2]

tested on: HeLa; test: Antiproliferative activity against human HeLa cell line at 1000 uM relative to control; assay type: functional
Procedure, shortened: (§1)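 Cells from ATCC grown as monolayers in DMEM with 10% FBS, 2 mM glutamine, penicillin/streptomycin, 37 °C, 5% CO2. Seeded at 2 × 10^4 cells/mL, and after 24 h the medium was replaced with fresh medium containing compound (water/10% DMSO stock, PBS working dilutions 10^-3 to 10^-6 M). Exposure was 72 h, then MTT read-out. Growth % = (A_peptide − A_blank)/(A_control − A_blank) × 100, with inhibition taken relative to untreated cells. Values are means of three experiments run in triplicate.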

| SMILES | inhibition at 1000 µM |
| --- | --- |
| CSCC[C@H](NC(=O)[C@H](Cc1ccccc1)NC(=O)CNC(=O)CNC(=O)[C@@H](N)Cc1ccc(O)cc1)C(=O)NC1(C(=O)O)C2CC3CC(C2)CC1C3 (stereo partly drawn) (H-YGGFM[X2]-OH) | 9.3% |
| N[C@@H](Cc1ccc(O)cc1)C(=O)NC1(C(=O)O)C2CC3CC(C2)CC1C3 (stereo partly drawn) | 36.1% |

tested on: HBL; test: Antiproliferative activity against human HBL cell line at 10 uM relative to control; assay type: functional; procedure, shortened: as §1

| SMILES | inhibition at 10 µM |
| --- | --- |
| CSCC[C@H](NC(=O)[C@H](Cc1ccccc1)NC(=O)CNC(=O)CNC(=O)[C@@H](N)Cc1ccc(O)cc1)C(=O)NC1(C(=O)O)C2CC3CC(C2)CC1C3 (stereo partly drawn) (H-YGGFM[X2]-OH) | 70.7% |
| N[C@@H](Cc1ccc(O)cc1)C(=O)NC1(C(=O)O)C2CC3CC(C2)CC1C3 (stereo partly drawn) | 14% |

tested on: HBL; test: Antiproliferative activity against human HBL cell line at 100 uM relative to control; assay type: functional; procedure, shortened: as §1

| SMILES | inhibition at 100 µM |
| --- | --- |
| N[C@@H](Cc1ccc(O)cc1)C(=O)NC1(C(=O)O)C2CC3CC(C2)CC1C3 (stereo partly drawn) | 7.5% |

tested on: HBL; test: Antiproliferative activity against human HBL cell line at 1000 uM relative to control; assay type: functional; procedure, shortened: as §1

| SMILES | inhibition at 1000 µM |
| --- | --- |
| CSCC[C@H](NC(=O)[C@H](Cc1ccccc1)NC(=O)CNC(=O)CNC(=O)[C@@H](N)Cc1ccc(O)cc1)C(=O)NC1(C(=O)O)C2CC3CC(C2)CC1C3 (stereo partly drawn) (H-YGGFM[X2]-OH) | 34.4% |
| N[C@@H](Cc1ccc(O)cc1)C(=O)NC1(C(=O)O)C2CC3CC(C2)CC1C3 (stereo partly drawn) | 14% |

tested on: HT-29; test: Antiproliferative activity against human HT29 cell line at 10 uM relative to control; assay type: functional; procedure, shortened: as §1

| SMILES | inhibition at 10 µM |
| --- | --- |
| N[C@@H](Cc1ccc(O)cc1)C(=O)NC1(C(=O)O)C2CC3CC(C2)CC1C3 (stereo partly drawn) | 1.6% |

tested on: HT-29; test: Antiproliferative activity against human HT29 cell line at 100 uM relative to control; assay type: functional; procedure, shortened: as §1

| SMILES | inhibition at 100 µM |
| --- | --- |
| N[C@@H](Cc1ccc(O)cc1)C(=O)NC1(C(=O)O)C2CC3CC(C2)CC1C3 (stereo partly drawn) | 5.4% |

tested on: HT-29; test: Antiproliferative activity against human HT29 cell line at 1000 uM relative to control; assay type: functional; procedure, shortened: as §1

| SMILES | inhibition at 1000 µM |
| --- | --- |
| CSCC[C@H](NC(=O)[C@H](Cc1ccccc1)NC(=O)CNC(=O)CNC(=O)[C@@H](N)Cc1ccc(O)cc1)C(=O)NC1(C(=O)O)C2CC3CC(C2)CC1C3 (stereo partly drawn) (H-YGGFM[X2]-OH) | 9.2% |
| N[C@@H](Cc1ccc(O)cc1)C(=O)NC1(C(=O)O)C2CC3CC(C2)CC1C3 (stereo partly drawn) | 26.5% |

tested on: SW-620; test: Antiproliferative activity against human SW620 cell line at 10 uM relative to control; assay type: functional; procedure, shortened: as §1

| SMILES | inhibition at 10 µM |
| --- | --- |
| N[C@@H](Cc1ccc(O)cc1)C(=O)NC1(C(=O)O)C2CC3CC(C2)CC1C3 (stereo partly drawn) | 16.5% |

tested on: SW-620; test: Antiproliferative activity against human SW620 cell line at 100 uM relative to control; assay type: functional; procedure, shortened: as §1

| SMILES | inhibition at 100 µM |
| --- | --- |
| N[C@@H](Cc1ccc(O)cc1)C(=O)NC1(C(=O)O)C2CC3CC(C2)CC1C3 (stereo partly drawn) | 28.1% |

tested on: SW-620; test: Antiproliferative activity against human SW620 cell line at 1000 uM relative to control; assay type: functional; procedure, shortened: as §1

| SMILES | inhibition at 1000 µM |
| --- | --- |
| N[C@@H](Cc1ccc(O)cc1)C(=O)NC1(C(=O)O)C2CC3CC(C2)CC1C3 (stereo partly drawn) | 58.2% |

tested on: Caco-2; test: Antiproliferative activity against human Caco-2 cell line at 10 uM relative to control; assay type: functional; procedure, shortened: as §1

| SMILES | inhibition at 10 µM |
| --- | --- |
| CSCC[C@H](NC(=O)[C@H](Cc1ccccc1)NC(=O)CNC(=O)CNC(=O)[C@@H](N)Cc1ccc(O)cc1)C(=O)NC1(C(=O)O)C2CC3CC(C2)CC1C3 (stereo partly drawn) (H-YGGFM[X2]-OH) | 11.1% |
| N[C@@H](Cc1ccc(O)cc1)C(=O)NC1(C(=O)O)C2CC3CC(C2)CC1C3 (stereo partly drawn) | 22.7% |

tested on: Caco-2; test: Antiproliferative activity against human Caco-2 cell line at 100 uM relative to control; assay type: functional; procedure, shortened: as §1

| SMILES | inhibition at 100 µM |
| --- | --- |
| N[C@@H](Cc1ccc(O)cc1)C(=O)NC1(C(=O)O)C2CC3CC(C2)CC1C3 (stereo partly drawn) | 18.9% |

tested on: Caco-2; test: Antiproliferative activity against human Caco-2 cell line at 1000 uM relative to control; assay type: functional; procedure, shortened: as §1

| SMILES | inhibition at 1000 µM |
| --- | --- |
| CSCC[C@H](NC(=O)[C@H](Cc1ccccc1)NC(=O)CNC(=O)CNC(=O)[C@@H](N)Cc1ccc(O)cc1)C(=O)NC1(C(=O)O)C2CC3CC(C2)CC1C3 (stereo partly drawn) (H-YGGFM[X2]-OH) | 47% |
| N[C@@H](Cc1ccc(O)cc1)C(=O)NC1(C(=O)O)C2CC3CC(C2)CC1C3 (stereo partly drawn) | 26.4% |

tested on: MCF7; test: Antiproliferative activity against human MCF7 cell line at 10 uM relative to control; assay type: functional
Procedure, shortened: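 MTT assay on monolayer cells grown in DMEM with 10% FBS, 2 mM glutamine, penicillin and streptomycin, at 37 °C in 5% CO2. Cells were plated at 2 × 10^4 cells/mL on day 0. After 24 h the medium was replaced with fresh medium containing compound (working dilutions in PBS from 10% DMSO/water stock), then incubated 72 h. Percent growth inhibition was calculated against untreated cells after blank subtraction. Values are means of three experiments run in triplicate.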

| SMILES | inhibition at 10 µM |
| --- | --- |
| CSCC[C@H](NC(=O)[C@H](Cc1ccccc1)NC(=O)CNC(=O)CNC(=O)[C@@H](N)Cc1ccc(O)cc1)C(=O)NC1(C(=O)O)C2CC3CC(C2)CC1C3 (stereo partly drawn) (H-YGGFM[X2]-OH) | 7.1% |
| N[C@@H](Cc1ccc(O)cc1)C(=O)NC1(C(=O)O)C2CC3CC(C2)CC1C3 (stereo partly drawn) | 2.4% |

tested on: MCF7; test: Antiproliferative activity against human MCF7 cell line at 100 uM relative to control; assay type: functional; procedure, shortened: as §1

| SMILES | inhibition at 100 µM |
| --- | --- |
| CSCC[C@H](NC(=O)[C@H](Cc1ccccc1)NC(=O)CNC(=O)CNC(=O)[C@@H](N)Cc1ccc(O)cc1)C(=O)NC1(C(=O)O)C2CC3CC(C2)CC1C3 (stereo partly drawn) (H-YGGFM[X2]-OH) | 6.9% |

tested on: MCF7; test: Antiproliferative activity against human MCF7 cell line at 1000 uM relative to control; assay type: functional; procedure, shortened: as §1

| SMILES | inhibition at 1000 µM |
| --- | --- |
| CSCC[C@H](NC(=O)[C@H](Cc1ccccc1)NC(=O)CNC(=O)CNC(=O)[C@@H](N)Cc1ccc(O)cc1)C(=O)NC1(C(=O)O)C2CC3CC(C2)CC1C3 (stereo partly drawn) (H-YGGFM[X2]-OH) | 25.9% |
| N[C@@H](Cc1ccc(O)cc1)C(=O)NC1(C(=O)O)C2CC3CC(C2)CC1C3 (stereo partly drawn) | 7.5% |

tested on: HEp-2; test: Antiproliferative activity against human HEp2 cell line at 10 uM relative to control; assay type: functional; procedure, shortened: as §1

| SMILES | inhibition at 10 µM |
| --- | --- |
| CSCC[C@H](NC(=O)[C@H](Cc1ccccc1)NC(=O)CNC(=O)CNC(=O)[C@@H](N)Cc1ccc(O)cc1)C(=O)NC1(C(=O)O)C2CC3CC(C2)CC1C3 (stereo partly drawn) (H-YGGFM[X2]-OH) | 3.9% |
| N[C@@H](Cc1ccc(O)cc1)C(=O)NC1(C(=O)O)C2CC3CC(C2)CC1C3 (stereo partly drawn) | 19.7% |

tested on: HEp-2; test: Antiproliferative activity against human HEp2 cell line at 100 uM relative to control; assay type: functional; procedure, shortened: as §1

| SMILES | inhibition at 100 µM |
| --- | --- |
| N[C@@H](Cc1ccc(O)cc1)C(=O)NC1(C(=O)O)C2CC3CC(C2)CC1C3 (stereo partly drawn) | 24.9% |

tested on: HEp-2; test: Antiproliferative activity against human HEp2 cell line at 1000 uM relative to control; assay type: functional; procedure, shortened: as §1

| SMILES | inhibition at 1000 µM |
| --- | --- |
| CSCC[C@H](NC(=O)[C@H](Cc1ccccc1)NC(=O)CNC(=O)CNC(=O)[C@@H](N)Cc1ccc(O)cc1)C(=O)NC1(C(=O)O)C2CC3CC(C2)CC1C3 (stereo partly drawn) (H-YGGFM[X2]-OH) | 45% |
| N[C@@H](Cc1ccc(O)cc1)C(=O)NC1(C(=O)O)C2CC3CC(C2)CC1C3 (stereo partly drawn) | 30.4% |

tested on: HeLa; test: Antiproliferative activity against human HeLa cell line at 10 uM relative to control; assay type: functional; procedure, shortened: as §1

| SMILES | inhibition at 10 µM |
| --- | --- |
| N[C@@H](Cc1ccc(O)cc1)C(=O)NC1(C(=O)O)C2CC3CC(C2)CC1C3 (stereo partly drawn) | 10% |

tested on: HeLa; test: Antiproliferative activity against human HeLa cell line at 100 uM relative to control; assay type: functional; procedure, shortened: as §1

| SMILES | inhibition at 100 µM |
| --- | --- |
| N[C@@H](Cc1ccc(O)cc1)C(=O)NC1(C(=O)O)C2CC3CC(C2)CC1C3 (stereo partly drawn) | 8.2% |

tested on: SW-620; test: Antiproliferative activity against human SW620 cell line at 1 uM relative to control; assay type: functional; procedure, shortened: as §1

| SMILES | inhibition at 1 µM |
| --- | --- |
| N[C@@H](Cc1ccc(O)cc1)C(=O)NC1(C(=O)O)C2CC3CC(C2)CC1C3 (stereo partly drawn) | 12.9% |

tested on: Caco-2; test: Antiproliferative activity against human Caco-2 cell line at 1 uM relative to control; assay type: functional; procedure, shortened: as §1

| SMILES | inhibition at 1 µM |
| --- | --- |
| N[C@@H](Cc1ccc(O)cc1)C(=O)NC1(C(=O)O)C2CC3CC(C2)CC1C3 (stereo partly drawn) | 3.5% |

tested on: MCF7; test: Antiproliferative activity against human MCF7 cell line at 1 uM relative to control; assay type: functional; procedure, shortened: as §1

| SMILES | inhibition at 1 µM |
| --- | --- |
| CSCC[C@H](NC(=O)[C@H](Cc1ccccc1)NC(=O)CNC(=O)CNC(=O)[C@@H](N)Cc1ccc(O)cc1)C(=O)NC1(C(=O)O)C2CC3CC(C2)CC1C3 (stereo partly drawn) (H-YGGFM[X2]-OH) | 2.2% |

tested on: HEp-2; test: Antiproliferative activity against human HEp2 cell line at 1 uM relative to control; assay type: functional; procedure, shortened: as §1

| SMILES | inhibition at 1 µM |
| --- | --- |
| N[C@@H](Cc1ccc(O)cc1)C(=O)NC1(C(=O)O)C2CC3CC(C2)CC1C3 (stereo partly drawn) | 14.2% |

tested on: HBL; test: Antiproliferative activity against human HBL cell line at 1 uM relative to control; assay type: functional; procedure, shortened: as §1

| SMILES | inhibition at 1 µM |
| --- | --- |
| CSCC[C@H](NC(=O)[C@H](Cc1ccccc1)NC(=O)CNC(=O)CNC(=O)[C@@H](N)Cc1ccc(O)cc1)C(=O)NC1(C(=O)O)C2CC3CC(C2)CC1C3 (stereo partly drawn) (H-YGGFM[X2]-OH) | 4.1% |
| N[C@@H](Cc1ccc(O)cc1)C(=O)NC1(C(=O)O)C2CC3CC(C2)CC1C3 (stereo partly drawn) | 6.5% |

tested on: HT-29; test: Antiproliferative activity against human HT29 cell line at 1 uM relative to control; assay type: functional; procedure, shortened: as §1

| SMILES | inhibition at 1 µM |
| --- | --- |
| N[C@@H](Cc1ccc(O)cc1)C(=O)NC1(C(=O)O)C2CC3CC(C2)CC1C3 (stereo partly drawn) | 9.8% |
